Source: PubChem BioAssay (several laboratories)
This excerpt belongs to a sample that is enriched for hits.
Hep lipid drop = modulators of hepatic lipid droplet formation. AID 1656. 240,000 compounds, 0.4% hits. AML12 mouse hepatocytes, oleate lipid droplets, BODIPY imaging. inhibition, % at 6.5 µM;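 active = lipid droplet intensity inhibited by at least 50%, with more than 500 cells counted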
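Material: mouse AML12 hepatocyte cell line, fixed after treatment; Timing: compound with oleate, overnight; Technique: high-content imaging of BODIPY-stained droplets and DAPI nuclei; Probe or stimulus: oleate, 100 µM final; Dosing: compound at 6.5 µM only.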
MDM2 E3 inh = inhibitors of human Mdm2 E3 ubiquitin ligase; cell-based MDM2 ubiquitination luciferase reporter, 2 h; 0 = plate control, 100 = twice control, blank-subtracted; signal enhancement, % at 5 µM; AID 1230; Q00987; 210,000 compounds, 0.11% hits;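 active = signal enhancement of 30% or more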;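 also: luminescence tracks abundance of the self-degrading MDM2-luciferase fusion protein; higher signal means inhibition of MDM2 E3 ligase activity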
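Buffer or medium: Cells held in DMEM | Assay system: Stable mammalian line carrying autodegrading MDM2–luciferase fusion reporter | Quantity: 2000 cells/well | Times: 4 h settle plus 2 h compound, 37 °C | Doses: One concentration, 5 µM, with 0.2% DMSO | Technique: Luminescence with SteadyLite reagent, 15 min at room temperature | Benchmarks: Plate controls and plate blanks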
pCIP destab = lowers stability of the mouse p/CIP coactivator protein | 290,000 compounds, 0.01% hits | F442A p/CIP-EGFP cells, EGFP fluorescence, 16 h | Q05BA5 | decrease of EGFP signal, % at 10 µM;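 active = EGFP signal decrease of at least 30% at 10 µM or well 3 SD below plate mean, unless failing retest; inactive = the rest, including hits failing retest or dose response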
Hep lipid conf = confirmation of inhibitors of hepatic lipid droplet formation; AML12 mouse hepatocytes, BODIPY lipid droplet imaging; droplets induced with 100 µM oleic acid; 870 compounds, 65% hits; inhibition, % at 5.2 µM; shares compounds with Hep lipid drop;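 active = inhibition of lipid droplet metric at least 50%, with more than 300 cells in each of four replicates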
AML12 tox img = AML12 hepatocyte cytotoxicity (counter-screen); shares compounds with Hep lipid drop; AML12 mouse hepatocytes, DAPI nuclear morphology cytotoxicity imaging; active compounds read high; cells fed 100 µM oleate overnight; z-score at 5 µM; 870 compounds, 3% hits; AID 463200; in the data active = z-score above about 6.3;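 also: compound exposure lasted overnight at 37 °C before fixation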
Large screens that a line does not name were inactive (follow-up assays come after a bar, where shown).

CC1(C)CN=C(Nc2ccc(F)c(F)c2)S1	none (no result: Hep lipid drop)
CN(C)C(=S)SSC(=S)N(C)C	MDM2 E3 inh 41
N#CCCn1cc(C(=O)Nc2ccc(F)cc2)c(-c2ccccc2)n1	none (no result: MDM2 E3 inh)
CCc1ccc(-n2c(O)c(/C=N/NC(=O)c3ccncc3)c(=O)[nH]c2=O)cc1	none
COc1ccccc1-n1c(O)c(/C=N/N2CCCCC2)c(=O)n(-c2ccccc2OC)c1=S	none
COc1ccc(-c2nn(CCC#N)cc2C(=O)NCc2ccccc2)cc1[N+](=O)[O-]	none (no result: MDM2 E3 inh)
CC1(C)CN=C(Nc2ccc(F)c(Cl)c2)S1	Hep lipid drop 116 | Hep lipid conf inactive | AML12 tox img inactive
CCc1ccc(-n2c(O)c(C(C)=O)c(=O)[nH]c2=O)cc1 (tested in a mixture with another compound)	Hep lipid drop 70 | Hep lipid conf inactive | AML12 tox img inactive
CCOc1ccc(NC(=O)N2C[C@H]3C[C@@H](C2)c2cccc(=O)n2C3)cc1	none (no result: Hep lipid drop, MDM2 E3 inh)
